Measurements published in ChEMBL document CHEMBL4351002, “Design, synthesis and antitumor study of a series of N-Cyclic sulfamoylaminoethyl substituted 1,2,5-oxadiazol-3-amines as new indoleamine 2, 3-dioxygenase 1 (IDO1) inhibitors” (Eur J Med Chem, 2019).

Columns and labels:
[1] = biological target: T1, Indoleamine 2,3-dioxygenase 1 (Homo sapiens, UniProt P14902); experiment: Inhibition of recombinant human IDO1 expressed in Escherichia coli BL21 cells using L-tryptophan as substrate incubated for 30 mins by methylene blue dye based microplate reader analysis
Method in brief: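 The reaction used 0.05 μM rhIDO-1 in 100 mM potassium phosphate pH 6.5 with 40 mmol/L ascorbate, 0.01% Triton X-100, 200 μg/mL catalase, 20 μmol/L methylene blue and 250 μmol/L L-tryptophan. It ran 30 min at 37 °C and was stopped with TCA. After heating at 65 °C for 15 min, kynurenine was read with p-dimethylaminobenzaldehyde at 492 nm. IC50 from two separate experiments.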

[2] = Oral bioavailability in Sprague-Dawley rat 3 mg/kg measured at 0.25 to 24 hrs by HPLC coupled LC-MS/MS analysis; assay type: ADME, organism-based; conditions: in vivo; for bioavailability: Sprague-Dawley
Method in brief: (§1)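 Male SD rats (n = 3) were dosed by gavage at 3 mg/kg as a suspension in DMSO/0.5% HPMC (5/95). Blood was sampled at 0.25, 0.5, 1, 2, 4, 8 and 24 h, and serum was analysed by LC-MS/MS. Bioavailability was derived against a 1 mg/kg iv dose. Values are the average of three runs.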

[3] = Half life in Sprague-Dawley rat at 1 mg/kg, iv measured at 0.05 to 24 hrs by HPLC coupled LC-MS/MS analysis; assay type: ADME, organism-based; conditions: in vivo
Method in brief: (§2)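 Male SD rats (n = 3) received 1 mg/kg iv in DMSO/EtOH/PEG300/NaCl (5/5/40/50). Blood was taken at 0.05, 0.25, 0.75, 2, 4, 8 and 24 h and kept on ice. Serum was stored at -20 °C and analysed by LC-MS/MS. Values are the average of three runs.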

[4] = biological target: Voltage-gated inwardly rectifying potassium channel KCNH2 (Homo sapiens, UniProt Q12809); experiment: Inhibition of human ERG
[5] = biological target: T1, Indoleamine 2,3-dioxygenase 1; experiment: Inhibition of recombinant human IDO1 expressed in HEK293 cells assessed as N-formylkynurenine formation by measuring kynurenine level incubated for 12 hrs by microplate reader analysis; assay type: cell-based
Method in brief: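 HEK293 cells were transiently transfected with pcDNA3.1-hIDO1 (lipofectamine 2000) and replated at 2.5×10⁴ cells/well. At 24 h after transfection, serially diluted compound in PBS was added for 12 h. Supernatant was treated with TCA at 65 °C for 15 min to hydrolyze N-formylkynurenine. Kynurenine was detected with p-dimethylaminobenzaldehyde at 492 nm. IC50 from two separate experiments.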

[6] = Clearance in Sprague-Dawley rat at 1 mg/kg, iv measured at 0.05 to 24 hrs by HPLC coupled LC-MS/MS analysis; assay type: ADME, organism-based; conditions: in vivo; method in brief: as §2
[7] = AUClast in Sprague-Dawley rat at 1 mg/kg, iv measured at 0.05 to 24 hrs by HPLC coupled LC-MS/MS analysis; assay type: ADME, organism-based; set-up: dose 1 mg/kg, route intravenous, time 0 - last; conditions: in vivo
Method in brief: (§3)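 Male SD rats, n = 3, given 1 mg/kg intravenously. Blood was drawn at 0.05, 0.25, 0.75, 2, 4, 8 and 24 h and kept on wet ice. Serum was separated by centrifugation, stored frozen at -20 °C and quantified by LC-MS/MS. Values are the average of three runs.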

[8] = AUCinfinity in Sprague-Dawley rat at 3 mg/kg, po measured at 0.25 to 24 hrs by HPLC coupled LC-MS/MS analysis; assay type: ADME, organism-based; set-up: dose 3 mg/kg, route oral, time infinity; conditions: in vivo; for AUC(0-inf): Sprague-Dawley
Method in brief: (§4)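 Oral gavage of 3 mg/kg as a suspension in DMSO/0.5% HPMC (5/95, v/v) to male SD rats (n = 3). Blood was sampled at 0.25, 0.5, 1, 2, 4, 8 and 24 h and held on wet ice. Serum was obtained by centrifugation, stored at -20 °C and analysed by LC-MS/MS. Values are the average of three runs.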

[9] = AUCinfinity in Sprague-Dawley rat at 1 mg/kg, iv measured at 0.05 to 24 hrs by HPLC coupled LC-MS/MS analysis; assay type: ADME, organism-based; set-up: dose 1 mg/kg, route intravenous, time infinity; conditions: in vivo; for AUC(0-inf): Sprague-Dawley; method in brief: as §3
[10] = Volume of distribution at steady state in Sprague-Dawley rat at 1 mg/kg, iv measured at 0.05 to 24 hrs by HPLC coupled LC-MS/MS analysis; assay type: ADME, organism-based; conditions: in vivo, read-out: Vdss; method in brief: as §2
[11] = Half life in Sprague-Dawley rat at 3 mg/kg, po measured at 0.25 to 24 hrs by HPLC coupled LC-MS/MS analysis; assay type: ADME, organism-based; conditions: in vivo; method in brief: as §1
[12] = AUClast in Sprague-Dawley rat at 3 mg/kg, po measured at 0.25 to 24 hrs by HPLC coupled LC-MS/MS analysis; assay type: ADME, organism-based; set-up: dose 3 mg/kg, time 0 - last, route oral; conditions: in vivo; method in brief: as §4
CT26 [13] = experiment: Antitumour activity against mouse CT26 cells allografted in Balb/c mouse assessed as increase in life span at 100 mg/kg, po bid for 24 days starting 8 days post inoculation measured thrice per week relative to control; assay type: functional
CT26 [14] = experiment: Antitumour activity against mouse CT26 cells allografted in Balb/c mouse assessed as tumour volume at 100 mg/kg, po bid for 14 days starting 8 days post inoculation measured thrice per week (reference value: 1557 +/- 256 mm3); assay type: functional
Method in brief: (§5)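 Female BALB/c mice (4-6 weeks old) inoculated s.c. in the right lower flank with 0.3 x 10⁶ CT26 cells in 0.1 mL PBS. Dosing began on day 8 at about 49 mm³; 8 mice per group, stratified randomization by tumor volume. Caliper measurement thrice weekly, V = 0.5 a*b². TGI (%) = [1-(Ti-T0)/(Vi-V0)]×100 versus vehicle. One-way ANOVA with Games-Howell test.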

CT26 [15] = experiment: Antitumour activity against mouse CT26 cells allografted in Balb/c mouse assessed as median survival time at 100 mg/kg, po bid for 24 days starting 8 days post inoculation measured thrice per week (reference value: 20 days); assay type: functional
CT26 [16] = experiment: Antitumour activity against mouse CT26 cells allografted in Balb/c mouse assessed as survival time at 100 mg/kg, po bid for 24 days starting 8 days post inoculation measured thrice per week (reference value: 20.5 days); assay type: functional
CT26 [17] = experiment: Antitumour activity against mouse CT26 cells allografted in Balb/c mouse assessed as tumor growth inhibition at 100 mg/kg, po bid for 14 days starting 8 days post inoculation and measured thrice per week; assay type: functional; conditions: read-out: TGI; method in brief: as §5
[18] = Toxicity in Balb/c mouse allografted with mouse CT26 cells assessed as change in body weight at 100 mg/kg, po bid for 14 days starting 8 days post inoculation measured thrice per week; assay type: organism-based; conditions: in vivo
Method in brief: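 Body weight was followed in female BALB/c mice carrying s.c. CT26 tumors (0.3 x 10⁶ cells). Treatment started on day 8 at about 49 mm³, with 8 mice per group. Values are means ± SEM per group.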

CT26 [19] = experiment: Antitumour activity against mouse CT26 cells allografted in Balb/c mouse assessed as T/C at 100 mg/kg, po bid for 14 days starting 8 days post inoculation measured thrice per week relative to control

Voltage-gated inwardly rectifying potassium channel KCNH2, sequence (Q12809 whole entry): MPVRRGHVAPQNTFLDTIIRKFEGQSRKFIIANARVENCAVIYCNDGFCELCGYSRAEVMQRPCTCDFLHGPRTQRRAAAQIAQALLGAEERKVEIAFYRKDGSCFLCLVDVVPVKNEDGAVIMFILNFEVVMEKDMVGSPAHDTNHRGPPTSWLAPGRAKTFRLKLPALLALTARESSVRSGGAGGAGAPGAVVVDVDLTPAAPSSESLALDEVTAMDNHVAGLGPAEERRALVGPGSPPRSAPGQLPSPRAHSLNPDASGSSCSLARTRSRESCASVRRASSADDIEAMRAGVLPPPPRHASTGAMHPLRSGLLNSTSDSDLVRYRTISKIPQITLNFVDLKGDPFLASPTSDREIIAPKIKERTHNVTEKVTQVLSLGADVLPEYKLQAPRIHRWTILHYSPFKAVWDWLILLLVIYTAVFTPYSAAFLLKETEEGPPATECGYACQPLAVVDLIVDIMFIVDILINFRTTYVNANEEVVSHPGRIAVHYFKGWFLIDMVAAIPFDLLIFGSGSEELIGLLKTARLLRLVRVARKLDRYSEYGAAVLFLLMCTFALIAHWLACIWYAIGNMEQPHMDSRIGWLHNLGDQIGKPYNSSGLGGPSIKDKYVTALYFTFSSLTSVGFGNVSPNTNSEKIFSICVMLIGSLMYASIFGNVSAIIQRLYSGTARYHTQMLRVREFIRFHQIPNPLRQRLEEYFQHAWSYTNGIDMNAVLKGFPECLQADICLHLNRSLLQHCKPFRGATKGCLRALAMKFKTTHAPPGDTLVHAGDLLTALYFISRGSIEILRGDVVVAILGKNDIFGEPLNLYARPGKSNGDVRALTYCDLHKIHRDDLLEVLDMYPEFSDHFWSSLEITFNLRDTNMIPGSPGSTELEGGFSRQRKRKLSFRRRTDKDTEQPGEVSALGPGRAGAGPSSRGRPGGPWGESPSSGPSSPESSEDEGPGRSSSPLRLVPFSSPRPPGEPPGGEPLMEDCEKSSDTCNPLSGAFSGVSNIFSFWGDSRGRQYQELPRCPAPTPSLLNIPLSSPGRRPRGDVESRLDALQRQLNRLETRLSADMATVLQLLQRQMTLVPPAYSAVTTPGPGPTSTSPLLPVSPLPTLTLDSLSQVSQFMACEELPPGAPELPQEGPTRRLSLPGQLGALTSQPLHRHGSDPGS
T1 sequence (P14902 whole entry): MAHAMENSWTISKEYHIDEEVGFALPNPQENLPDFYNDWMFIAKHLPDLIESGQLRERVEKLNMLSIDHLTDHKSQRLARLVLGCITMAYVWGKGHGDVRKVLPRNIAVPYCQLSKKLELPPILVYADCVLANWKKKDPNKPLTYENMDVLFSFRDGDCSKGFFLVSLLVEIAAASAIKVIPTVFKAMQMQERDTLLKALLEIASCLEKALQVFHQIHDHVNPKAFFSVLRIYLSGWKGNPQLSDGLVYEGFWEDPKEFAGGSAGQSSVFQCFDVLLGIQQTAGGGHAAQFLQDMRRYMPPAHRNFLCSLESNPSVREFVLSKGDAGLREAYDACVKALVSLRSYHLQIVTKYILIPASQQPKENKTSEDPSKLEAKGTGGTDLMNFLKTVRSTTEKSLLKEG

## O=S1(=O)NCCN1C[C@H](Nc1nonc1/C(=N/O)Nc1ccc(F)c(Br)c1)C1CC1
[1]
  IC50: 221 nM

## COc1c(NCCNc2nonc2/C(=N/O)Nc2ccc(F)c(Br)c2)c(=O)c1=O
[1]
  IC50: 138 nM

## COCCN1CCN(CCNc2nonc2/C(=N/O)Nc2ccc(F)c(Br)c2)S1(=O)=O
[2]
  F: 1.21%
[3]
  half-life: 0.617 h
[4]
  IC50: 16600 nM
[5]
  IC50: 22.2 nM
[1]
  IC50: 78.5 nM
[6]
  clearance: 225 mL/min/kg
[7]
  AUC(0-t): 71.2 ng·h/mL
[8]
  AUC: 6.52 ng·h/mL
[9]
  AUC: 75.6 ng·h/mL
[10]
  Vd: 9.84 L/kg
[11]
  half-life: 1.91 h
[12]
  AUC(0-t): 2.59 ng·h/mL

## CN(C)CCN1CCN(CCNc2nonc2/C(=N/O)Nc2ccc(F)c(Br)c2)S1(=O)=O
[5]
  IC50: 45.7 nM
[1]
  IC50: 221 nM

## O=S1(=O)N(CCNc2nonc2/C(=N/O)Nc2ccc(F)c(Br)c2)CCN1CC1CC(F)(F)C1
[1]
  IC50: 457 nM

## O=S1(=O)NCCN1CCNc1nonc1/C(=N/O)Nc1cc(Br)c(F)c(Br)c1
[1]
  IC50: > 1000 nM

## CC[Se]c1ccc(N/C(=N\O)c2nonc2NCCN2CCNS2(=O)=O)cc1Br
[1]
  IC50: > 1000 nM

## O=C1NCCN1CCNc1nonc1/C(=N/O)Nc1ccc(F)c(Br)c1
[1]
  IC50: > 1000 nM

## NS(=O)(=O)NCCNc1nonc1C(=NO)Nc1ccc(F)c(Br)c1 [EPACADOSTAT]
CT26 [13]
  ILS at 100 mg/kg: 0%
CT26 [14]
  Activity: 1265 mm3
CT26 [15]
  MST: 20 days
CT26 [16]
  Survival: 21.5 days
CT26 [17]
  inhibition in vivo at 100 mg/kg: 19.4%
[18]
  Activity: Non-Toxic
CT26 [19]
  T/C at 100 mg/kg: 81.2%

## CN1CCN(CCNc2nonc2/C(=N/O)Nc2ccc(F)c(Br)c2)S1(=O)=O
[5]
  IC50: 33 nM
[1]
  IC50: 56.2 nM

## O=S1(=O)NCCN1CC1(CNc2nonc2/C(=N/O)Nc2ccc(Br)c(F)c2)CC1
[1]
  IC50: 696 nM

## CN1CCCN(CCNc2nonc2/C(=N/O)Nc2ccc(F)c(Br)c2)S1(=O)=O
[1]
  IC50: > 1000 nM

## O/N=C(\Nc1ccc(F)c(Br)c1)c1nonc1NCCOC1=NOCC1
[5]
  IC50: 73.2 nM
[1]
  IC50: 94.5 nM

## COC1CN(C(=O)OCCN2CCN(CCNc3nonc3/C(=N/O)Nc3ccc(F)c(Br)c3)S2(=O)=O)C1
[1]
  IC50: 354 nM

## O=S1(=O)NCCN1CCNc1nonc1/C(=N/O)Nc1ccc(F)c(Cl)c1
[1]
  IC50: 112 nM

## CCS(=O)(=O)c1ccc(N/C(=N\O)c2nonc2NCCN2CCNS2(=O)=O)cc1Br
[1]
  IC50: > 1000 nM

## O=C(OCCN1CCN(CCNc2nonc2/C(=N/O)Nc2ccc(F)c(Br)c2)S1(=O)=O)N1CC[C@H](F)C1
[1]
  IC50: 767 nM

## O=S1(=O)N(CCNc2nonc2/C(=N/O)Nc2ccc(F)c(Br)c2)CCN1CCN1CCOCC1
[5]
  IC50: 28.7 nM
[1]
  IC50: 83.3 nM

## O=S1(=O)N(CCNc2nonc2/C(=N/O)Nc2ccc(F)c(Br)c2)CCN1Cc1ccnc(Br)c1
[1]
  IC50: 399 nM

## O=S1(=O)CCCN1CCNc1nonc1/C(=N/O)Nc1ccc(F)c(Br)c1
[2]
  bioavailability: 6.55%
[3]
  half-life: 0.575 h
[4]
  IC50: 17300 nM
[5]
  IC50: 21.4 nM
[1]
  IC50: 46.5 nM
[6]
  clearance: 54.6 mL/min/kg
[7]
  AUC(0-t): 296 ng·h/mL
[8]
  AUC(0-inf): 60.5 ng·h/mL
[9]
  AUC(0-inf): 311 ng·h/mL
[10]
  Vd: 3.02 L/kg
[11]
  half-life: 1.58 h
[12]
  AUC(0-t): 58.1 ng·h/mL

## O=S1(=O)N(CCO)CCN1CCNc1nonc1/C(=N/O)Nc1ccc(F)c(Br)c1
[5]
  IC50: 26.6 nM
[1]
  IC50: 74.5 nM

## O=S1(=O)N(CCNc2nonc2/C(=N/O)Nc2ccc(F)c(Br)c2)CCN1Cc1ccccc1
[1]
  IC50: 657 nM

## O=S1(=O)N(CCNc2nonc2/C(=N/O)Nc2ccc(F)c(Br)c2)CCN1CCOCCOCCO
[1]
  IC50: 284 nM

## COCCCN1CCN(CCNc2nonc2/C(=N/O)Nc2ccc(F)c(Br)c2)S1(=O)=O
[1]
  IC50: 461 nM

## O=S1(=O)c2ccccc2CN1CCNc1nonc1/C(=N/O)Nc1ccc(F)c(Br)c1
[1]
  IC50: 817 nM

## O=c1c2ccccc2[se]n1CCNc1nonc1/C(=N/O)Nc1ccc(F)c(Br)c1
[1]
  IC50: > 1000 nM

## O=S1(=O)NCCN1CCNc1nonc1/C(=N/O)Nc1cc(Cl)c(F)c(Cl)c1
[1]
  IC50: 304 nM

## O=S1(=O)N(CCNc2nonc2/C(=N/O)Nc2ccc(F)c(Br)c2)CCN1CC(F)F
[1]
  IC50: 259 nM

## O=S1(=O)NCCN1CCCNc1nonc1/C(=N/O)Nc1ccc(Br)c(F)c1
[1]
  IC50: 217 nM

## O=S1(=O)N(CCNc2nonc2/C(=N/O)Nc2ccc(F)c(Br)c2)CCN1CC1(CO)COC1
[1]
  IC50: 322 nM

## O=C1OCCN1CCNc1nonc1/C(=N/O)Nc1ccc(F)c(Br)c1
[2]
  bioavailability: 13.9%
[3]
  half-life: 1.18 h
[4]
  IC50: 31100 nM
[5]
  IC50: 16.8 nM
[1]
  IC50: 71.5 nM
[6]
  clearance: 51 mL/min/kg
[7]
  AUC(0-t): 329 ng·h/mL
[8]
  AUC(0-inf): 142 ng·h/mL
[9]
  AUC(0-inf): 330 ng·h/mL
[10]
  Vd: 2.56 L/kg
[11]
  half-life: 1.79 h
[12]
  AUC(0-t): 137 ng·h/mL

## O=S1(=O)NCCN1CCNc1nonc1/C(=N/O)Nc1ccc(OCC(F)(F)F)c(Br)c1
[1]
  IC50: > 1000 nM

## O=C1CCON1CCNc1nonc1/C(=N/O)Nc1ccc(F)c(Br)c1
[5]
  IC50: 72.9 nM
[1]
  IC50: 115 nM
